Among the data in ChEMBL document CHEMBL1142952, “Design, synthesis, and activity of 2-imidazol-1-ylpyrimidine derived inducible nitric oxide synthase dimerization inhibitors” (J Med Chem, 2007) are IC50, Activity and Ratio IC50 values, retold here.

pIC50: −log10 of the molar value. Calls of active or inactive are those of the source. How the calls were made is not given here.

The target in assay [1] is Nitric oxide synthase, inducible (Homo sapiens, UniProt P35228). The experiment in a line: Inhibition of cytokine-induced iNOS expressed in human A172 cells assessed as inhibition of NO formation. Format: cell-based, A 172.
Assay [2] concerns the target Nitric oxide synthase, inducible (Rattus norvegicus) (UniProt Q06518). The experiment in a line: Activity against rat cerebellum iNOS upto 1 uM.
A short description of assay [3]: Inhibition of vaccinia virus system-induced human NOS expressed in BSC1 cells. Format: cell-based. To be noted: bsc-1.
The subject of assay [4] is BSC-1. The experiment in a line: Selectivity ratio, IC50 for ecNOS/IC50 for iNOS using vaccinia virus-induced system in BSC1 cells. To be noted: Homo sapiens. The format is cell-based. The method, boiled down: (§1)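 For each compound, the IC50 against bcNOS (b/i) or ecNOS (e/i) is divided by the iNOS IC50 from the same BSC-1 vaccinia system.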
For assay [5], the system named is BSC-1. Kind of assay: Selectivity ratio, IC50 for bcNOS/IC50 for iNOS using vaccinia virus-induced system in BSC1 cells. Format: cell-based. To be noted: Homo sapiens. The method, boiled down:
as §1

Chain of Nitric oxide synthase, inducible (P35228 whole entry): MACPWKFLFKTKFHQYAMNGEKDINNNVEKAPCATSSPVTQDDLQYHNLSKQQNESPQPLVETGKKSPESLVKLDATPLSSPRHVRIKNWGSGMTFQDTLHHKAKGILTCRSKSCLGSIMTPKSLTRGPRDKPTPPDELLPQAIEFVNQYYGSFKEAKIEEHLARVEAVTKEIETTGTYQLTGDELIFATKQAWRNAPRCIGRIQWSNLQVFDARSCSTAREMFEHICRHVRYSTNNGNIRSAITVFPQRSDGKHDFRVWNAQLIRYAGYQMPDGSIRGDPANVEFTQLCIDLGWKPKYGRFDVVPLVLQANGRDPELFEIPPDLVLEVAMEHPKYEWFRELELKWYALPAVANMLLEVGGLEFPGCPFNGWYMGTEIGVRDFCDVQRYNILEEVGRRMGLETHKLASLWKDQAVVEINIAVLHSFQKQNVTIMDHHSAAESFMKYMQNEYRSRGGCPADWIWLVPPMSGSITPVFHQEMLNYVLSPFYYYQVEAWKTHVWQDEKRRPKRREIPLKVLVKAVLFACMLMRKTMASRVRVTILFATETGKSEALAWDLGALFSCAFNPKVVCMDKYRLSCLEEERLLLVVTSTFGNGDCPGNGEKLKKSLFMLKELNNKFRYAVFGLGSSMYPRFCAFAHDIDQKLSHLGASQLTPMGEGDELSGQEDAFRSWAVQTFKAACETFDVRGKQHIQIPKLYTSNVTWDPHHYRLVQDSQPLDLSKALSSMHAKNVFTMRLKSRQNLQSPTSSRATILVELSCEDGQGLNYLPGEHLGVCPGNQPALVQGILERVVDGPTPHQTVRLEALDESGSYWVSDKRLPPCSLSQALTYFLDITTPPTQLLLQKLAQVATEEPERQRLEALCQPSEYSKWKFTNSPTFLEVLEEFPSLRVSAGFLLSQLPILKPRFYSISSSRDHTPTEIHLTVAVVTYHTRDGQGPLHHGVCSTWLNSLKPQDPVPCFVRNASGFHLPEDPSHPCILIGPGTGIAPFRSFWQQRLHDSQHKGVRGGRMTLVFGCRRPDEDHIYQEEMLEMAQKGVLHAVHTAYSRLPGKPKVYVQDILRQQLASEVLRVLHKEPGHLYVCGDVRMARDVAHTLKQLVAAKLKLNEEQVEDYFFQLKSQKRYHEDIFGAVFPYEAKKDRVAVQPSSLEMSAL
Chain of Nitric oxide synthase, inducible (Rattus norvegicus) (Q06518 whole entry): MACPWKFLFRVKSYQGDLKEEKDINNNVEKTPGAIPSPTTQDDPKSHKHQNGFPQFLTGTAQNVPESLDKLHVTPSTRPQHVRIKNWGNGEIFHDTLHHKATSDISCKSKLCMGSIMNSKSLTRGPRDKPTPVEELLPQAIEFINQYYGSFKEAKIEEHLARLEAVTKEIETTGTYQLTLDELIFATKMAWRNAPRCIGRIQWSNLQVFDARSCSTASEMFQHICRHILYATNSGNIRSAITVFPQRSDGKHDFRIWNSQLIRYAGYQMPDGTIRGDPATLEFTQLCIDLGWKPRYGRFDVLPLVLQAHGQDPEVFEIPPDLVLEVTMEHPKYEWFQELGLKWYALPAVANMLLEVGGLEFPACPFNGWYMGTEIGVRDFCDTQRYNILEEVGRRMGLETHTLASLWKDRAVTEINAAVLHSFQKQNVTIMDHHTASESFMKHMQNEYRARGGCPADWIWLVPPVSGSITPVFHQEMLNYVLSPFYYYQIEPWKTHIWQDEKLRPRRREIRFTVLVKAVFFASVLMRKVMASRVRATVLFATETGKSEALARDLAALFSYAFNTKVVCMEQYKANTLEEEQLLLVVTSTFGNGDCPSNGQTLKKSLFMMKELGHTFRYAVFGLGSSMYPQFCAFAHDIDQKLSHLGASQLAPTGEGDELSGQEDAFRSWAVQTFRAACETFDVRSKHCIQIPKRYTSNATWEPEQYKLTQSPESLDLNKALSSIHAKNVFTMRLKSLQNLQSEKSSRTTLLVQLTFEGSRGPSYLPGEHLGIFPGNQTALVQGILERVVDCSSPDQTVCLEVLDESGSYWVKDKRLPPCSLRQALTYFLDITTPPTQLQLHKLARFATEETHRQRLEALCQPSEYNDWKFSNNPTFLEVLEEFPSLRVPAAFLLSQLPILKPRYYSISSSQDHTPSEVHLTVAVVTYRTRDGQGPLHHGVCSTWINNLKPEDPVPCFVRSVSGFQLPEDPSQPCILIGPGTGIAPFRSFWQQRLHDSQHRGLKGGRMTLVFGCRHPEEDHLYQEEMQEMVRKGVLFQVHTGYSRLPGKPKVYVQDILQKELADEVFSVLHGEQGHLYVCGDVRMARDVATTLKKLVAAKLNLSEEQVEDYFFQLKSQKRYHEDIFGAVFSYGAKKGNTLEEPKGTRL

The pIC50 is the negative decadic logarithm of the IC50, by convention in mol/L. Take `O=C(CC1CCCCN1c1ccnc(-n2ccnc2)n1)NCc1ccc2c(c1)OCO2` (stereo not given): the pIC50 in assay [1] was 9.30; in assay [3] it was 8.15. Moreover, the outcome in assay [2] was inactive. Besides, the Ratio IC50 in assay [4] came out at 520; in assay [5], 5.
Take `O=C(CC1CCCCN1c1ccnc(-n2ccnc2)n1)NCc1ccc(Cl)cc1` (stereo not given): the outcome in assay [2] was inactive. Besides, the pIC50 in assay [3] is 6.80.
With `COc1ccc(CCNC(=O)CC2CCCCN2c2ccnc(-n3ccnc3)n2)cc1OC` (stereo not given), the pIC50 in assay [1] is 7.92; in assay [3], 6.17. In assay [2], the outcome was inactive. Further, the Ratio IC50 is 120 in assay [4] and 1 in assay [5].
Take `O=C(CC1CCCCN1c1ccnc(-n2ccnc2)n1)NC(c1ccccc1)c1ccccc1` (stereo not given): in assay [2], the outcome was inactive.
Regarding `CS(=O)(=O)c1ccc(CNC(=O)CC2CCCCN2c2ccnc(-n3ccnc3)n2)cc1` (stereo not given), in assay [2], the result was inactive. The pIC50 in assay [3] is 6.03.
Consider `O=C(CC1CN(C(=O)COCc2ccccc2)CCN1c1ccnc(-n2ccnc2)n1)NCc1ccc2c(c1)OCO2` (stereo not given), for which the pIC50 in assay [1] was 9.30; in assay [3], 7.55. In assay [2], the outcome was inactive. Further, the Ratio IC50 in assay [4] was 1220; in assay [5], 11.
As for `COc1cc(CNC(=O)CC2CCCCN2c2ccnc(-n3ccnc3)n2)cc(OC)c1OC` (stereo not given), the pIC50 in assay [1] was less than 7.00. Moreover, the result in assay [2] was inactive.
With `COc1ccccc1CNC(=O)CC1CCCCN1c1ccnc(-n2ccnc2)n1` (stereo not given), in assay [2], the outcome was inactive. For the same compound, the pIC50 in assay [3] is 6.30.
For the compound `CN(C)c1ccc(CNC(=O)CC2CCCCN2c2ccnc(-n3ccnc3)n2)cc1` (stereo not given), the negative logarithm of the IC50 (pIC50) is 7.18 in assay [1] and 6.61 in assay [3]. In addition, the result in assay [2] was inactive. In addition, the Ratio IC50 in assay [4] was 86; in assay [5] it was 29.
The like results for `O=C(CC1CCCCN1c1ccnc(-n2ccnc2)n1)NCc1ccco1` (stereo not given) were, in that order, 7.20, 6.59, “inactive”, 140 and 13.
Turning to `Cc1cc(N2CCN(C(=O)C(C)C)[C@@H](CC(=O)NCc3ccc4c(c3)OCO4)C2)nc(-n2ccnc2)n1`, the negative logarithm of the IC50 (pIC50) in assay [1] was 6.52; in assay [3], less than 6.00. In addition, the result in assay [2] was inactive.
Regarding `O=C(CC1CCCCN1c1ccnc(-n2ccnc2)n1)NCc1ccc([N+](=O)[O-])cc1` (stereo not given), the pIC50 in assay [1] was 6.77; in assay [3] it was 6.03. Moreover, the outcome in assay [2] was inactive. Moreover, the Ratio IC50 was 74 in assay [4] and greater than 10 in assay [5].
For `O=C(CC1COCCN1c1ccnc(-n2ccnc2)n1)NCc1ccc2c(c1)OCO2` (stereo not given), in assay [1], the pIC50 is 9.30. Moreover, in assay [2], the result was inactive.
On to `Cc1cc(N2CCCCC2CC(=O)NCc2ccc3c(c2)OCO3)nc(-n2ccnc2)n1` (stereo not given), for which the results for the pIC50 in assay [1] and in assay [3] were 8.39 and 7.80, respectively. Moreover, in assay [2], the outcome was inactive. Further, the Ratio IC50 in assay [4] was 1200; in assay [5], 5.
As to `O=C(CC1CCCCN1c1cc(-c2ccccc2)nc(-n2ccnc2)n1)NCc1ccc2c(c1)OCO2` (stereo not given), the pIC50 in assay [1] is 7.17; in assay [3], 6.35. The outcome in assay [2] was inactive. The Ratio IC50 amounted to 36 in assay [4] and 4 in assay [5].
For the compound `COC(=O)N1CCN(c2cc(C)nc(-n3ccnc3)n2)CC1CC(=O)NCc1ccc2c(c1)OCO2` (stereo not given), the results for the pIC50 in assay [1] and in assay [3] were 8.27 and 6.38, respectively. Besides, in assay [2], the outcome was inactive. Besides, the results for the Ratio IC50 in assay [4] and in assay [5] were greater than 200 and 50, respectively.
With `COc1ccc(CNC(=O)CC2CCCCN2c2ccnc(-n3ccnc3)n2)cc1` (stereo not given), in assay [2], the result was inactive. Moreover, the pIC50 in assay [3] is 7.64.
As for `O=C(CC1CCCCN1c1ccnc(-n2ccnc2)n1)NCc1ccc(C(F)(F)F)cc1` (stereo not given), the pIC50 in assay [1] is 6.82; in assay [3], 6.59. Further, the outcome in assay [2] was inactive. Moreover, the Ratio IC50 in assay [4] was determined as 70; in assay [5], 3.
The like results for `O=C(CC1CN(C(=O)Nc2ccccc2)CCN1c1ccnc(-n2ccnc2)n1)NCc1ccc2c(c1)OCO2` (stereo not given) were, in that order, 9.06, 7.60, “inactive”, 350 and 3.
Consider `O=C(CC1CN(C(=O)c2ccco2)CCN1c1ccnc(-n2ccnc2)n1)NCc1ccc2c(c1)OCO2` (stereo not given), for which the pIC50 is 9.17 in assay [1] and 7.32 in assay [3]. Also, in assay [2], the outcome was inactive. Moreover, the Ratio IC50 in assay [4] worked out at 1000; in assay [5], 6.
The like results for `O=C(CC1CCCCN1c1ccnc(-n2ccnc2)n1)NCc1ccc(F)cc1` (stereo not given) were, in that order, 8.52, 6.68, “inactive”, 490 and 5.
As to `O=C(CC1CCCCN1c1ccnc(-n2ccnc2)n1)NCc1ccc(OC(F)(F)F)cc1` (stereo not given), the figures for the pIC50 in assay [1] and in assay [3] were 7.72 and 6.85, respectively. Also, in assay [2], the result was inactive. Also, the Ratio IC50 in assay [4] was found to be 220; in assay [5] it was 5.
On to `CS(=O)(=O)N1CCN(c2ccnc(-n3ccnc3)n2)C(CC(=O)NCc2ccc3c(c2)OCO3)C1` (stereo not given), for which the pIC50 in assay [1] is 9.15; in assay [3], 7.13. Further, in assay [2], the outcome was inactive. The Ratio IC50 is greater than 1000 in assay [4] and 12 in assay [5].
For the compound `Cc1cc(N2CCC[C@H]2C(=O)NCCc2ccc3c(c2)OCO3)nc(-n2ccnc2)n1`, in assay [1], the pIC50 was 5.19. The result in assay [2] was inactive.
Regarding `O=C(CC1CN(S(=O)(=O)c2ccccc2)CCN1c1ccnc(-n2ccnc2)n1)NCc1ccc2c(c1)OCO2` (stereo not given), the figures for the negative-log IC50 (pIC50) in assay [1] and in assay [3] were 8.57 and 7.47, respectively. In addition, the result in assay [2] was inactive. For the same compound, the Ratio IC50 in assay [4] stood at 1100; in assay [5], 9.
With `CN(Cc1ccccc1)C(=O)CC1CCCCN1c1ccnc(-n2ccnc2)n1` (stereo not given), the outcome in assay [2] was inactive.
Turning to `CC(C)CCN1CCN(c2ccnc(-n3ccnc3)n2)C(CC(=O)NCc2ccc3c(c2)OCO3)C1` (stereo not given), the pIC50 was 9.00 in assay [1] and 8.00 in assay [3]. Further, the outcome in assay [2] was inactive. The Ratio IC50 in assay [4] came to 1000; in assay [5], 6.
The like results for `O=C(CC1CN(Cc2ccccc2)CCN1c1ccnc(-n2ccnc2)n1)NCc1ccc2c(c1)OCO2` (stereo not given) were, in that order, 9.00, 7.89, “inactive”, 770 and 7.
As to `O=C(CC1CN(C(=O)OCc2ccccc2)CCN1c1ccnc(-n2ccnc2)n1)NCc1ccc2c(c1)OCO2` (stereo not given), the pIC50 is 9.10 in assay [1] and 7.74 in assay [3]. In addition, the outcome in assay [2] was inactive. In addition, the Ratio IC50 turned out to be 660 in assay [4] and 7 in assay [5].
In the case of `O=C(CC1CCCCN1c1ccnc(-n2ccnc2)n1)NCc1ccccn1` (stereo not given), the result in assay [2] was inactive.
Consider `Cc1ccc(CNC(=O)CC2CCCCN2c2ccnc(-n3ccnc3)n2)cc1` (stereo not given), for which the outcome in assay [2] was inactive. The same compound had a pIC50 in assay [3] of 6.56.
The like results for `COc1ccc(NC(=O)CC2CCCCN2c2ccnc(-n3ccnc3)n2)cc1OC` (stereo not given) were, in that order, “inactive” and 5.74.
As for `Cc1cc(N2CCNC(CC(=O)NCc3ccc4c(c3)OCO4)C2)nc(-n2ccnc2)n1` (stereo not given), the pIC50 in assay [1] is 7.00; in assay [3] it was less than 6.00. Besides, the result in assay [2] was inactive.
As to `CNC(=O)CC1CCCCN1c1ccnc(-n2ccnc2)n1` (stereo not given), the pIC50 in assay [1] is less than 7.00. Besides, the result in assay [2] was inactive.
Regarding `CS(=O)(=O)Nc1ccc(CNC(=O)CC2CCCCN2c2ccnc(-n3ccnc3)n2)cc1` (stereo not given), the outcome in assay [2] was inactive. The pIC50 in assay [3] was less than 6.00.
In the case of `O=C(CC1CCCCN1c1cccc(-n2ccnc2)c1)NCc1ccc2c(c1)OCO2` (stereo not given), in assay [1], the pIC50 was 7.11. The result in assay [2] was inactive.
Take `NS(=O)(=O)c1ccc(CNC(=O)CC2CCCCN2c2ccnc(-n3ccnc3)n2)cc1` (stereo not given): the result in assay [2] was inactive. The same compound gave a pIC50 in assay [3] of less than 6.48.
Take `CN(C)c1cccc2c(S(=O)(=O)N3CCN(c4ccnc(-n5ccnc5)n4)C(CC(=O)NCc4ccc5c(c4)OCO5)C3)cccc12` (stereo not given): the pIC50 in assay [1] is 8.96. The result in assay [2] was inactive.
Take `O=C(CC1CCCCN1c1ccnc(-n2ccnc2)n1)NCc1ccccc1` (stereo not given): the result in assay [2] was inactive. Besides, the negative logarithm of the IC50 (pIC50) in assay [3] was 6.36.
On to `O=C(CC1CCCCCN1c1ccnc(-n2ccnc2)n1)NCc1ccc2c(c1)OCO2` (stereo not given), for which the negative logarithm of the IC50 (pIC50) in assay [1] is 8.70. Moreover, the outcome in assay [2] was inactive.
For the compound `COC(=O)N1CCN(c2ccnc(-n3ccnc3)n2)[C@H](CC(=O)NCc2ccc3c(c2)OCO3)C1`, the pIC50 was 7.47 in assay [1] and less than 6.00 in assay [3]. Further, in assay [2], the result was inactive.
With `Nc1ccc(CNC(=O)CC2CCCCN2c2ccnc(-n3ccnc3)n2)cc1` (stereo not given), the outcome in assay [2] was inactive. This compound gave a pIC50 in assay [3] of 6.07.
The like results for `COc1ccc(CNC(=O)CC2CCCCN2c2ccnc(-n3ccnc3)n2)cc1OC` (stereo not given) were, in that order, “inactive” and 6.96.
`Cc1cc(N2CCN(S(C)(=O)=O)C(CC(=O)NCc3ccc4c(c3)OCO4)C2)nc(-n2ccnc2)n1` (stereo not given): the pIC50 in assay [1] was 7.92; in assay [3], less than 6.00. The outcome in assay [2] was inactive.
With `O=C(CC1CCCCN1c1ccnc(-n2ccnc2)n1)Nc1ccc2c(c1)OCO2` (stereo not given), the pIC50 in assay [1] was less than 7.00. In assay [2], the outcome was inactive.
On to `N#Cc1ccc(CNC(=O)CC2CCCCN2c2ccnc(-n3ccnc3)n2)cc1` (stereo not given), for which, in assay [2], the outcome was inactive. Further, the pIC50 in assay [3] is less than 6.00.
